In the array DNA melting data of Ke et al. (doi:10.1101/2024.01.08.574731):

What was measured:
[1] = folding enthalpy; higher = less favourable; fluorescence melt of hairpins on a sequencing array, two-state fit; details: sodium 0.088 M
Procedure, shortened: (§1)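 Melting temperature and folding enthalpy were derived from bootstrapped two-state fits. The fitted temperatures were raised by 9.35 °C to agree with UV melts, and four replicates were combined by inverse variance. The underlying data were Cy3 fluorescence images of library hairpins, with annealed Cy3 and quencher oligos, on a sequenced MiSeq flow cell in 50 mM Na-HEPES pH 8.0, 25 mM NaCl, taken in 2.5 °C steps up to 60 °C, normalised to pre-quench Cy3 and to control constructs.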

[2] = melting temperature; fluorescence melt of hairpins on a sequencing array, two-state fit, raised by 9.35 °C to match UV melts; details: sodium 0.088 M
Procedure, shortened: as §1

Sequence | folding enthalpy [1] | Tm [2]
GCTCTGGGAAACTAGAGC (((((.(....).))))) | -51 kcal/mol | 49.7 °C
GCTCTTCGAAAGAAAAGC (((.(((....))).))) | -31.4 kcal/mol | 34.6 °C
GCTCTTCGAAAGAACAGC (((.(((....))).))) | -22.2 kcal/mol | 34.7 °C
GCTGAACGAAAGTTTAGC (((.(((....))).))) | -31.5 kcal/mol | 53 °C
GCTGAAGAAATTCAGC ((((((....)))))) | -37.6 kcal/mol | 54.5 °C
GCTGAAGGAAACCTCAGC (((((.(....).))))) | -37.2 kcal/mol | 47 °C
GCTGAAGGAAACTTCGGC ((.((((....)))).)) | -49.4 kcal/mol | 51.3 °C
GCTGAAGGAAACTTTGGC ((..(((....)))..)) | -20 kcal/mol | 33 °C
GCTGACCGAAAGGTAGC (((.(((....)))))) | -25.5 kcal/mol | 51.7 °C
GCTGACCGAAAGGTTAGC (((.(((....))).))) | -33.8 kcal/mol | 58.9 °C
GCTGACGAAAGTCCCAGC ((((((....)))..))) | -14.2 kcal/mol | 36.7 °C
GCTGACGAAAGTCTGAGC ((((((....)))..))) | -20.1 kcal/mol | 43.5 °C
GCTGACGGAAACGCCAGC ((((.((....)).)))) | -42.1 kcal/mol | 55.3 °C
GCTGACGGAAACGTTAGC (((.(((....))).))) | -43 kcal/mol | 53.6 °C
GCTGACGGAAACGTTGGC ((..(((....)))..)) | -27.3 kcal/mol | 47 °C
GCTGAGCGAAAGCACTGC ((.(.((....)).).)) | -20 kcal/mol | 49.5 °C
GCTGAGCGAAAGCGTAGC (((..((....))..))) | -21.8 kcal/mol | 62 °C
GCTGAGCGAAAGCTAAGC (((.(((....))).))) | -50.4 kcal/mol | 56.1 °C
GCTGAGCGAAAGCTCCGC ((.((((....)))).)) | -19.7 kcal/mol | 57.7 °C
GCTGAGCGAAAGCTGGGC ((..(((....)))..)) | -19.8 kcal/mol | 50.3 °C
GCTGAGCGAAAGCTTGGC ((..(((....)))..)) | -20.9 kcal/mol | 55.4 °C
GCTGAGGGAAACCTTGGC ((..(((....)))..)) | -26.6 kcal/mol | 38.1 °C
GCTGAGGGAAACTTCAGC (((((.(....).))))) | -32.5 kcal/mol | 48.6 °C

Sequence | folding enthalpy [1] | Tm [2]
GCTGAGTCGAAAGACAGC (((..(((....)))))) | -20.8 kcal/mol | 44.5 °C
GCTGATGGAAACATCGGC ((.((((....)))).)) | -43 kcal/mol | 54.1 °C
GCTGATGGAAACATTAGC (((.(((....))).))) | -37.4 kcal/mol | 46.5 °C
GCTGCAACGAAAGTTAGC (((..(((....)))))) | -17.2 kcal/mol | 39.8 °C
GCTGCACGAAAGTGAGC (((.(((....)))))) | -18.8 kcal/mol | 51.3 °C
GCTGCACGAAAGTGGAGC (((.(((....))).))) | -34.2 kcal/mol | 65.6 °C
GCTGCACGAAAGTGTAGC (((.(((....))).))) | -43.9 kcal/mol | 65 °C
GCTGCAGGAAACTGTAGC (((.(((....))).))) | -34.3 kcal/mol | 52 °C
GCTGCCGAAAGGCGCAGC ((((((....)))..))) | -13.6 kcal/mol | 51.3 °C
GCTGCCGCGAAAGCGAGC (((..(((....)))))) | -9.35 kcal/mol | 57.6 °C
GCTGCCGGAAACGGCAAC (.(((((....))))).) | -10.9 kcal/mol | 47.4 °C
GCTGCCGGAAACGGTAGC (((.(((....))).))) | -39.9 kcal/mol | 64 °C
GCTGCGCGAAAGCATAGC (((..((....))..))) | -18.2 kcal/mol | 46.5 °C
GCTGCGCGAAAGCCAAGC (((..((....))..))) | -18.9 kcal/mol | 48.9 °C
GCTGCGCGAAAGCCCAGC ((((.((....)).)))) | -31.1 kcal/mol | 63.5 °C
GCTGCGCGAAAGCGACGC ((..(((....)))..)) | -19.4 kcal/mol | 56 °C
GCTGCGCGAAAGCGAGGC ((..(((....)))..)) | -20.3 kcal/mol | 60.6 °C
GCTGCGCGAAAGCGCCGC ((.((((....)))).)) | -15.3 kcal/mol | 63.1 °C
GCTGCGCGAAAGCGGTGC ((..(((....)))..)) | -19.6 kcal/mol | 55.1 °C
GCTGCGCGAAAGCGTTGC ((..(((....)))..)) | -18.9 kcal/mol | 56.7 °C
GCTGCGGGAAACTGCAGC (((((.(....).))))) | -40.6 kcal/mol | 64.5 °C
GCTGCTACGAAAGTAAGC (((..(((....)))))) | -17.1 kcal/mol | 41.5 °C
GCTGCTGGAAACGGCAGC (((((.(....).))))) | -44.6 kcal/mol | 63.1 °C

Sequence | folding enthalpy [1] | Tm [2]
GCTGCTTCGAAAGAAAGC (((..(((....)))))) | -18 kcal/mol | 39.6 °C
GCTGGAGCGAAAGCTAGC (((..(((....)))))) | -16.6 kcal/mol | 49.9 °C
GCTGGCGAAAGCCAAAGC ((((((....)))..))) | -18.2 kcal/mol | 53.5 °C
GCTGGCGAAAGCCATAGC ((((((....)))..))) | -16.2 kcal/mol | 52.3 °C
GCTGGCGAAAGCCCAAGC ((((((....)))..))) | -15.3 kcal/mol | 50 °C
GCTGGCGAAAGCCCAGC ((((((....))).))) | -23.1 kcal/mol | 65.7 °C
GCTGGCGAAAGCCGAAGC ((((((....)))..))) | -16.5 kcal/mol | 50.8 °C
GCTGGCGAAAGCCGAGC ((((((....))).))) | -23.5 kcal/mol | 65.3 °C
GCTGGCGAAAGCCGTAGC ((((((....)))..))) | -13.9 kcal/mol | 58.9 °C
GCTGGCGAAAGCCTGAGC ((((((....)))..))) | -14.8 kcal/mol | 50.2 °C
GCTGGCGCGAAAGCGAGC (((..(((....)))))) | -9.37 kcal/mol | 55.6 °C
GCTGGCGGAAACGCTAGC (((.(((....))).))) | -40.5 kcal/mol | 59.1 °C
GCTGGGCGAAAGCCAGGC ((..(((....)))..)) | -17.7 kcal/mol | 59.6 °C
GCTGGGCGAAAGCCGCGC ((..(((....)))..)) | -15.3 kcal/mol | 61.4 °C
GCTGGGCGAAAGCTCCGC ((.(.((....)).).)) | -20.4 kcal/mol | 41.8 °C
GCTGGGCGAAAGCTCGGC ((.(.((....)).).)) | -32.5 kcal/mol | 60.3 °C
GCTGGGCGAAAGCTTAGC (((..((....))..))) | -23 kcal/mol | 50.5 °C
GCTGGGGCGAAAGCCAGC (((..(((....)))))) | -16.8 kcal/mol | 55.3 °C
GCTGGGGGAAACTCCAGC (((((.(....).))))) | -37.6 kcal/mol | 58 °C
GCTGGGTCGAAAGACAGC (((..(((....)))))) | -19.9 kcal/mol | 46 °C
GCTGGTCCGAAAGGAAGC (((..(((....)))))) | -13.2 kcal/mol | 34.9 °C
GCTGGTCGAAAGACAAGC (((.(((....))).))) | -41.4 kcal/mol | 56.2 °C
